Assay results reported in ChEMBL document CHEMBL5724801, “EUbOPEN Chemogenomics Library - Multiplex” (2024).
Values joined by “and” are separate entries in the source; they are usually repeats but may differ in a detail not shown here. Equal values may be shown once.

Tested on: U2OS
Assay: Multiplex assay against U2OS
Type: toxicity, cell-based
Conditions: human
Outline: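 Hoechst33342, BioTracker Green Microtubule Cytoskeleton Dye, MitoTracker Red and Annexin V Alexa Fluor 680 were added to live cells at seeding, and imaging on a CQ1 microscope at 37°C and 5% CO2 followed compound addition. Gating by CellPathfinder machine learning separated cells into Hoechst high-intensity objects or normal cells, then normal cells into healthy, pyknosed or fragmented nuclei, then pyknosed cells into mitotic or apoptotic. Per cents of healthy-nucleus cells are reported for the tubulin, mitochondrial-mass and membrane-permeability phenotypes.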

[1] = 12 h, 1 µM, compound concentration 1 uM
[2] = 12 h, 10 µM, compound concentration 10 uM
[3] = 24 h, 1 µM, compound concentration 1 uM
[4] = 24 h, 10 µM, compound concentration 10 uM
[5] = 48 h, 1 µM, compound concentration 1 uM
[6] = 48 h, 10 µM, compound concentration 10 uM

For `Cc1nn(C)c2nc(NNC(=O)Nc3cc(Cl)nc(Cl)c3)cc(C(C)C)c12`, the “Population Apoptotic (%)” value [1] was 76% and 72%, the “Population Fragmented Nuclei (%)” value [1] was 23% and 14% and the “Population Healthy Nuclei (%)” value [1] was 66% and 76%. For the same compound, the “Population Hoechst High Intensity Objects (%)” value [1] was 1% and 2%, the “Population Membrane Permeable-Phenotype (%)” value [1] was 5% and 10% and the “Population Mitochondria Different-Phenotype (%)” value [1] was 3% and 7%. The “Population Mitotic Cells (%)” value [1] was 24% and 27%, the “Population Normal (%)” value [1] was 98% and 97% and the “Population Pyknosed Nuclei (%)” value [1] was 9% and 8%. The “Population Tubulin-Different-Phenotype (%)” value [1] was 2% and 7%, the “Total Cell Count” value [1] was 268 and 131 and the “Population Apoptotic (%)” value [2] was 77% and 47%. The “Population Fragmented Nuclei (%)” value [2] was 21% and 15%, the “Population Healthy Nuclei (%)” value [2] was 56% and 63% and the “Population Hoechst High Intensity Objects (%)” value [2] was 7% and 4%. For the same compound, the “Population Membrane Permeable-Phenotype (%)” value [2] was 75% and 57%, the “Population Mitochondria Different-Phenotype (%)” value [2] was 46% and 63% and the “Population Mitotic Cells (%)” value [2] was 22% and 52%. The “Population Normal (%)” value [2] was 92% and 95%, the “Population Pyknosed Nuclei (%)” value [2] was 21% and the “Population Tubulin-Different-Phenotype (%)” value [2] was 80% and 77%. The “Total Cell Count” value [2] was 222 and 104, the “Population Apoptotic (%)” value [3] was 80% and 93% and the “Population Fragmented Nuclei (%)” value [3] was 20% and 17%. The “Population Healthy Nuclei (%)” value [3] was 71% and 73%, the “Population Hoechst High Intensity Objects (%)” value [3] was 0% and 2% and the “Population Membrane Permeable-Phenotype (%)” value [3] was 4% and 9%. The “Population Mitochondria Different-Phenotype (%)” value [3] was 2% and 4%, the “Population Normal (%)” value [3] was 99% and 97% and the “Population Pyknosed Nuclei (%)” value [3] was 8% and 9%. The “Population Tubulin-Different-Phenotype (%)” value [3] was 1% and 4%, the “Total Cell Count” value [3] was 328 and 168 and the “Population Apoptotic (%)” value [4] was 78% and 69%. For the same compound, the “Population Fragmented Nuclei (%)” value [4] was 19% and 16%, the “Population Healthy Nuclei (%)” value [4] was 49% and 61% and the “Population Hoechst High Intensity Objects (%)” value [4] was 5% and 2%. The “Population Membrane Permeable-Phenotype (%)” value [4] was 69% and 42%, the “Population Mitochondria Different-Phenotype (%)” value [4] was 58% and 51% and the “Population Mitotic Cells (%)” value [4] was 21% and 30%. For the same compound, the “Population Normal (%)” value [4] was 94% and 97%, the “Population Pyknosed Nuclei (%)” value [4] was 31% and 21% and the “Population Tubulin-Different-Phenotype (%)” value [4] was 77% and 57%. The “Total Cell Count” value [4] was 218 and 110, the “Population Apoptotic (%)” value [5] was 88% and 86% and the “Population Fragmented Nuclei (%)” value [5] was 17% and 21%. The “Population Healthy Nuclei (%)” value [5] was 75% and 65%, the “Population Hoechst High Intensity Objects (%)” value [5] was 2% and 1% and the “Population Membrane Permeable-Phenotype (%)” value [5] was 4% and 8%. The “Population Mitochondria Different-Phenotype (%)” value [5] was 3% and 4%, the “Population Mitotic Cells (%)” value [5] was 11% and 13% and the “Population Normal (%)” value [5] was 97% and 98%. For the same compound, the “Population Pyknosed Nuclei (%)” value [5] was 7% and 12%, the “Population Tubulin-Different-Phenotype (%)” value [5] was 2% and 5% and the “Total Cell Count” value [5] was 504 and 247. For the same compound, the “Population Apoptotic (%)” value [6] was 83% and 80%, the “Population Fragmented Nuclei (%)” value [6] was 24% and the “Population Healthy Nuclei (%)” value [6] was 43% and 48%. The “Population Hoechst High Intensity Objects (%)” value [6] was 9% and 6%, the “Population Membrane Permeable-Phenotype (%)” value [6] was 51% and the “Population Mitochondria Different-Phenotype (%)” value [6] was 46% and 63%. For the same compound, the “Population Mitotic Cells (%)” value [6] was 16% and 20%, the “Population Normal (%)” value [6] was 90% and 93% and the “Population Pyknosed Nuclei (%)” value [6] was 32% and 27%. The “Population Tubulin-Different-Phenotype (%)” value [6] was 49% and 57% and the “Total Cell Count” value [6] was 244 and 115.

With `Cc1[nH]nc2ccc(-c3cncc(OCC(N)Cc4c[nH]c5ccccc45)c3)cc12` (configuration not stated) the “Population Apoptotic (%)” value [1] was 44.72% and 48.45%, the “Population Fragmented Nuclei (%)” value [1] was 8.59% and 11.33% and the “Population Healthy Nuclei (%)” value [1] was 46.81% and 24%. The “Population Hoechst High Intensity Objects (%)” value [1] was 0%, the “Population Membrane Permeable-Phenotype (%)” value [1] was 2.37% and 0% and the “Population Mitotic Cells (%)” value [1] was 55.28% and 51.55%. For the same compound, the “Population Normal (%)” value [1] was 100%, the “Population Pyknosed Nuclei (%)” value [1] was 44.6% and 64.67% and the “Population Tubulin-Different-Phenotype (%)” value [1] was 4.73% and 0%. For the same compound, the “Total Cell Count” value [1] was 361 and 150, the “Population Apoptotic (%)” value [2] was 65.77% and 68.92% and the “Population Fragmented Nuclei (%)” value [2] was 11.37% and 8.4%. The “Population Healthy Nuclei (%)” value [2] was 2.49% and 6.87%, the “Population Hoechst High Intensity Objects (%)” value [2] was 0% and the “Population Membrane Permeable-Phenotype (%)” value [2] was 0% and 22.22%. For the same compound, the “Population Mitochondria Different-Phenotype (%)” value [2] was 35.71% and 55.56%, the “Population Mitotic Cells (%)” value [2] was 34.23% and 31.08% and the “Population Normal (%)” value [2] was 100%. The “Population Pyknosed Nuclei (%)” value [2] was 86.15% and 84.73%, the “Population Tubulin-Different-Phenotype (%)” value [2] was 42.86% and 33.33% and the “Total Cell Count” value [2] was 563 and 262. The “Population Apoptotic (%)” value [3] was 64.71% and 80.2%, the “Population Fragmented Nuclei (%)” value [3] was 9.73% and 13.51% and the “Population Healthy Nuclei (%)” value [3] was 38.6% and 18.24%. The “Population Hoechst High Intensity Objects (%)” value [3] was 0%, the “Population Membrane Permeable-Phenotype (%)” value [3] was 3.15% and 3.7% and the “Population Mitotic Cells (%)” value [3] was 35.29% and 19.8%. For the same compound, the “Population Normal (%)” value [3] was 100%, the “Population Pyknosed Nuclei (%)” value [3] was 51.67% and 68.24% and the “Population Tubulin-Different-Phenotype (%)” value [3] was 2.36% and 7.41%. For the same compound, the “Total Cell Count” value [3] was 329 and 148, the “Population Apoptotic (%)” value [4] was 93.93% and 93.15% and the “Population Fragmented Nuclei (%)” value [4] was 7.63% and 5.95%. For the same compound, the “Population Healthy Nuclei (%)” value [4] was 4.33% and 7.14%, the “Population Hoechst High Intensity Objects (%)” value [4] was 0% and the “Population Mitochondria Different-Phenotype (%)” value [4] was 17.65% and 50%. For the same compound, the “Population Mitotic Cells (%)” value [4] was 6.07% and 6.85%, the “Population Normal (%)” value [4] was 100% and the “Population Pyknosed Nuclei (%)” value [4] was 88.04% and 86.9%. For the same compound, the “Population Tubulin-Different-Phenotype (%)” value [4] was 35.29% and 16.67%, the “Total Cell Count” value [4] was 393 and 168 and the “Population Apoptotic (%)” value [5] was 73.68% and 85.57%. The “Population Fragmented Nuclei (%)” value [5] was 8.46% and 13.19%, the “Population Healthy Nuclei (%)” value [5] was 34.14% and 19.44% and the “Population Hoechst High Intensity Objects (%)” value [5] was 0%. The “Population Mitochondria Different-Phenotype (%)” value [5] was 1.77% and 10.71%, the “Population Mitotic Cells (%)” value [5] was 26.32% and 14.43% and the “Population Normal (%)” value [5] was 100%. The “Population Pyknosed Nuclei (%)” value [5] was 57.4% and 67.36%, the “Population Tubulin-Different-Phenotype (%)” value [5] was 5.31% and 0% and the “Total Cell Count” value [5] was 331 and 144. The “Population Apoptotic (%)” value [6] was 96.14% and 98.84%, the “Population Fragmented Nuclei (%)” value [6] was 9.73% and 10.67% and the “Population Healthy Nuclei (%)” value [6] was 29.2% and 32%. For the same compound, the “Population Hoechst High Intensity Objects (%)” value [6] was 0%, the “Population Membrane Permeable-Phenotype (%)” value [6] was 12.12% and 29.17% and the “Population Mitochondria Different-Phenotype (%)” value [6] was 23.23% and 35.42%. The “Population Mitotic Cells (%)” value [6] was 3.86% and 1.16%, the “Population Normal (%)” value [6] was 100% and the “Population Pyknosed Nuclei (%)” value [6] was 61.06% and 57.33%. The “Population Tubulin-Different-Phenotype (%)” value [6] was 14.14% and 16.67% and the “Total Cell Count” value [6] was 339 and 150.
